Calls of active or inactive are those of the source. No cut-off for these calls is given here.
How the values were obtained:
[1] = species: Homo sapiens; assay: Inhibition of human GST-SOD1 A4V and N53A mutant aggregation expressed in Escherichia coli Rosetta assessed as dimeric enzyme level at 75 uM by […]
How it was run: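 Metal-free SOD-1 mutant prepared by dialysis against acetate pH 3.8/10mM EDTA, then pH 5.5/100mM NaCl; chelex-treated buffers, plastic tubes. Dimer purified on Superdex 75. Apoprotein 25μM preincubated with compound 75μM, 37°C, 15 min; aggregation started with 5mM EDTA at 37°C. Aliquots analysed by Superdex 200 gel filtration in TBS pH 7.4 (220/276 nm); dimer estimated from peak area.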

[2] = species: Homo sapiens; assay: Inhibition of human GST-SOD1 A4V mutant aggregation expressed in Escherichia coli Rosetta assessed as dimeric enzyme level at 20 uM […]
How it was run: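 Metal-free SOD-1 A4V apoprotein (25μM) preincubated with increasing compound concentrations, 37°C, 15 min, then 5mM EDTA added and aggregation run 4 hrs at 37°C. Dimer measured by size exclusion chromatography peak area; percentage inhibition calculated against untreated A4V.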

[3] = species: Homo sapiens; assay: Inhibition of human GST-SOD1 A4V mutant aggregation expressed in Escherichia coli Rosetta assessed as dimeric enzyme level at 75 uM by […]
[4] = molecular target: Superoxide dismutase [Cu-Zn] (Homo sapiens) (UniProt P00441); assay: Binding affinity to human GST-SOD1 expressed in Escherichia coli Rosetta at 100 uM in presence of human plasma by reverse phase HPLC analysis; type: cell-free
How it was run: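 GST-SOD-1 fusion (final 75μM) added to 1 ml human blood plasma with compound at 100μM; shaken 60 rpm, 4°C, 24 h. Complex captured on glutathione-sepharose (4°C, 1 h), compound released with 5% TFA and quantified by C18 reverse-phase HPLC (40-100% acetonitrile/0.2% TFA gradient, 20 min). Buffer-only control taken as theoretical maximum for relative binding; GST tag alone as control.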

Chain of Superoxide dismutase [Cu-Zn] (Homo sapiens) (P00441 whole entry, the tested form may be a part): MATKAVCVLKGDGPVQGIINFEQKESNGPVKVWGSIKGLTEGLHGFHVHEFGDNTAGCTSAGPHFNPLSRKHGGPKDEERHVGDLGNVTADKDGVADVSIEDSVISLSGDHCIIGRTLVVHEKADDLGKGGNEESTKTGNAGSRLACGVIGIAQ

Row | SMILES | Activity [1] | Activity [2] | Activity [3] | Activity [4]
1 | O=c1[nH]cc(CSc2n[nH]c(=O)[nH]c2=O)c(=O)[nH]1 | inactive | Active |  | 
2 | O=c1[nH]nc(SCc2c(F)cccc2Cl)c(=O)[nH]1 |  |  | Active | inactive
3 | O=c1[nH]nc(SCc2ccccc2Cl)c(=O)[nH]1 |  |  | Active | inactive
4 | O=c1[nH]nc(SCc2ccccc2)c(=O)[nH]1 | inactive | Active | Active | inactive

Second part, the compound after the results:

Row | Activity [1] | Activity [2] | Activity [3] | Activity [4] | SMILES
5 |  |  |  | inactive | O=c1cc(Nc2ccc(Cl)cc2F)[nH]c(=O)[nH]1
6 |  |  | Active | inactive | O=c1cc(Nc2ccc3ccccc3c2)[nH]c(=O)[nH]1
